Type in all cases: functional, cell-based
Assay [1] is described as follows: Cytotoxicity against human 518A2 cells after 96 hrs by SRB assay. An outline of the steps:
(§1)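 Monolayer cultures in RPMI 1640 with 10% heat-inactivated FBS and penicillin/streptomycin, 37 °C, 5% CO2. Exponentially growing cells were seeded, then treated 24 h later with serial dilutions (0–30 µM; DMSO or DMF ≤0.5% final) for 96 h. Cells were fixed with 10% TCA at 4 °C, stained with 0.4% SRB and solubilized in 10 mM Tris base; A570 was read. IC50 came from semi-log dose–response curves, ≥3 independent experiments.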
(In general: In SRB staining, fixed cells bind dye roughly in proportion to their protein.)

A further assay deals with DLD-1. Briefly: Cytotoxicity against human DLD1 cells after 96 hrs by SRB assay. An outline of the steps:
as §1

The subject of a further assay is A549. Briefly: Cytotoxicity against human A549 cells after 96 hrs by SRB assay. In short, it runs like this:
as §1

Assay [2] can be described thus: Cytotoxicity against human A253 cells after 96 hrs by SRB assay. In short, it runs like this:
as §1

Assay [3] is described as follows: Cytotoxicity against human Lipo cells after 96 hrs by SRB assay. An outline of the steps: as §1
The test system of the next assay is MCF7. Briefly: Cytotoxicity against human MCF7 cells after 96 hrs by SRB assay. In short, it runs like this:
as §1

A further assay deals with SW-1736. Briefly: Cytotoxicity against human SW1736 cells after 96 hrs by SRB assay. In short, it runs like this:
as §1

The next assay has as its system 8505C. Briefly: Cytotoxicity against human 8505C cells after 96 hrs by SRB assay. An outline of the steps:
as §1

For another assay, the system named is A2780. Briefly: Cytotoxicity against human A2780 cells after 96 hrs by SRB assay. In short, it runs like this:
as §1

In the next assay the test system is HCT-116. Briefly: Cytotoxicity against human HCT116 cells after 96 hrs by SRB assay. An outline of the steps:
as §1

The next assay has as its system A-431. Nature of the assay: Cytotoxicity against human A431 cells after 96 hrs by SRB assay. In short, it runs like this:
as §1

A further assay concerns HT-29. Nature of the assay: Cytotoxicity against human HT-29 cells after 96 hrs by SRB assay. In short, it runs like this: as §1

Molecules are shown by their SMILES.

Turning to `CCOC(=O)[C@@]1(C)CC[C@]2(C)CC[C@]3(C)C(=CC(=O)[C@@H]4[C@@](C)(CCC(=O)O)[C@H](C(C)(C)O)CC[C@]43C)[C@@H]2C1`, the IC50 (in assay [1]; with DLD-1; in the assay on A549; in assay [2]; in assay [3]; in the assay with MCF7) was more than 30 µmol each time. Also, the IC50 in the assay with SW-1736, with 8505C and in the assay on A2780 was more than 30 µmol throughout.
`COC(=O)[C@@]1(C)CC[C@]2(C)CC[C@]3(C)C(=CC(=O)[C@@H]4[C@@]5(C)CC[C@H](OC(=O)CCC(=O)O)C(C)(C)[C@@H]5CC[C@]43C)[C@@H]2C1`: the IC50 (in assay [1]; with DLD-1; in the assay with A549; in assay [2]; in [3]; in the assay on 8505C) was more than 30 µmol in each case.
As to `CCOC(=O)[C@@]1(C)CC[C@]2(C)CC[C@]3(C)C(=CC(=O)[C@@H]4[C@@]5(C)CC[C@H](OC(=O)CCC(=O)O)C(C)(C)[C@@H]5CC[C@]43C)[C@@H]2C1`, the IC50 in assay [1] was 28.99 µmol; in the assay on DLD-1 it was more than 30 µmol; in the assay on A549, more than 30 µmol; in assay [2], more than 30 µmol; in [3] it was more than 30 µmol; with 8505C, more than 30 µmol.
On to `CCOC(=O)[C@@]1(C)CC[C@]2(C)CC[C@]3(C)C(=CC(=O)[C@@H]4[C@@]5(C)CCC(=O)OC(C)(C)[C@@H]5CC[C@]43C)[C@@H]2C1`, for which the IC50 is more than 30 µmol in assay [1]; more than 30 µmol in the assay with DLD-1; more than 30 µmol with A549; 28.73 µmol in assay [2]; more than 30 µmol in [3]; 20.58 µmol in the assay with MCF7. Moreover, the IC50 in the assay with SW-1736 was 12.71 µmol; in the assay with 8505C it was more than 30 µmol; in the assay on A2780, 15 µmol.
As to `CCOC(=O)[C@@]1(C)CC[C@]2(C)CC[C@]3(C)C(=CC(=O)[C@@H]4[C@@]5(C)C[C@H]6O[C@H]6C(C)(C)[C@@H]5CC[C@]43C)[C@@H]2C1`, the IC50 (in [1]; with HCT-116; in the assay on DLD-1; in the assay with A549; in the assay with A-431; in assay [2]) was more than 30 µmol each time. The IC50 (in the assay with HT-29; in [3]; in the assay with MCF7) was more than 30 µmol throughout.
With `COC(=O)[C@@]1(C)CC[C@]2(C)CC[C@]3(C)C(=CC(=O)[C@@H]4[C@@]5(C)CC[C@H](OC(=O)[C@H](CSCc6ccccc6)NC(=O)OC(C)(C)C)C(C)(C)[C@@H]5CC[C@]43C)[C@@H]2C1`, the IC50 (in assay [1]; in the assay on DLD-1; with A549; in assay [2]; in [3]; in the assay on SW-1736) was more than 30 µmol in each case. For the same molecule, the IC50 with 8505C is more than 30 µmol.
In the case of `C=C(C)[C@@H]1CC[C@]2(C)[C@H](C(=O)C=C3[C@@H]4C[C@@](C)(C(=O)OCC)CC[C@]4(C)CC[C@]32C)[C@@]1(C)CCC(=O)OCC`, the IC50 in assay [1] was 9.28 µmol; in the assay on DLD-1, more than 30 µmol; in the assay on A549, more than 30 µmol; in assay [2] it was more than 30 µmol; in assay [3], more than 30 µmol; with MCF7, 25.42 µmol. Also, the IC50 in the assay on SW-1736 is 26.74 µmol; in the assay with 8505C, more than 30 µmol; in the assay on A2780, 5.89 µmol.
In the case of `COC(=O)[C@@]1(C)CC[C@]2(C)CC[C@]3(C)C(=CC(=O)[C@@H]4[C@@]5(C)Cc6nccnc6C(C)(C)[C@@H]5CC[C@]43C)[C@@H]2C1`, the IC50 (in assay [1]; in the assay on DLD-1; with A549; in [2]; in assay [3]; with MCF7) was more than 30 µmol in each case. Further, the IC50 in the assay with SW-1736, in the assay on 8505C and in the assay on A2780 was more than 30 µmol each time.
As for `COC(=O)[C@@]1(C)CC[C@]2(C)CC[C@]3(C)C(=CC(=O)[C@@H]4[C@@]5(C)CC[C@H](OC(=O)[C@H](CO[Si](C)(C)C(C)(C)C)NC(=O)OC(C)(C)C)C(C)(C)[C@@H]5CC[C@]43C)[C@@H]2C1`, the IC50 in assay [1] was more than 30 µmol; with DLD-1, more than 30 µmol; with A549, more than 30 µmol; in assay [2], 28.59 µmol; in [3], more than 30 µmol; in the assay on 8505C it was more than 30 µmol.
Consider `COC(=O)[C@@]1(C)CC[C@]2(C)CC[C@]3(C)C(=CC(=O)[C@@H]4[C@@]5(C)CC/C(=N\OC(C)C)C(C)(C)[C@@H]5CC[C@]43C)[C@@H]2C1`, for which the IC50 (in assay [1]; in the assay on DLD-1; in the assay with A549; in [2]; in [3]; in the assay with MCF7) was more than 30 µmol each time. Besides, the IC50 with SW-1736, in the assay with 8505C and in the assay with A2780 was more than 30 µmol each time.
With `C=C(C)[C@@H]1CC[C@]2(C)[C@H](C(=O)C=C3[C@@H]4C[C@@](C)(C(=O)OCC)CC[C@]4(C)CC[C@]32C)[C@@]1(C)CCC(=O)O`, the IC50 (in assay [1]; in the assay on DLD-1; with A549; in [2]; in assay [3]; in the assay on MCF7) was more than 30 µmol each time. For the same molecule, the IC50 in the assay with SW-1736, in the assay with 8505C and in the assay with A2780 was more than 30 µmol each time.
Turning to `COC(=O)[C@@]1(C)CC[C@]2(C)CC[C@]3(C)C(=CC(=O)[C@@H]4[C@@]5(C)CC[C@H](OC(=O)[C@H](CSC(=O)OC(C)(C)C)NC(=O)OC(C)(C)C)C(C)(C)[C@@H]5CC[C@]43C)[C@@H]2C1`, the IC50 (in [1]; in the assay with DLD-1; in the assay on A549; in [2]; in assay [3]; with SW-1736) was more than 30 µmol each time. This molecule came in with an IC50 in the assay with 8505C of more than 30 µmol.
As to `COC(=O)[C@@]1(C)CC[C@]2(C)CC[C@]3(C)C(=CC(=O)[C@@H]4[C@@]5(C)CCC(=O)C(C)(C)[C@@H]5CC[C@]43C)[C@@H]2C1`, the IC50 (in assay [1]; in the assay with DLD-1; in the assay on A549; in [2]; in assay [3]; in the assay on MCF7) was more than 30 µmol in each case. Further, the IC50 in the assay on SW-1736 is 29.09 µmol; in the assay on 8505C, more than 30 µmol; with A2780 it was more than 30 µmol.
For `CCCCCCCCO/N=C1\CC[C@]2(C)[C@H]3C(=O)C=C4[C@@H]5C[C@@](C)(C(=O)OC)CC[C@]5(C)CC[C@@]4(C)[C@]3(C)CC[C@H]2C1(C)C`, the IC50 in [1] is more than 30 µmol; with DLD-1, more than 30 µmol; with A549 it was more than 30 µmol; in [2], more than 30 µmol; in assay [3], more than 30 µmol; in the assay with MCF7, 26.35 µmol. Further, the IC50 with SW-1736 is 17.77 µmol; in the assay on 8505C, more than 30 µmol; with A2780 it was 19.73 µmol.
As to `CCOC(=O)[C@@]1(C)CC[C@]2(C)CC[C@]3(C)C(=CC(=O)[C@@H]4[C@@]5(C)CCC(=O)C(C)(C)[C@@H]5CC[C@]43C)[C@@H]2C1`, the IC50 (in [1]; in the assay on DLD-1; in the assay on A549; in [2]; in assay [3]; in the assay on MCF7) was more than 30 µmol each time. The IC50 in the assay on SW-1736, with 8505C and in the assay on A2780 was more than 30 µmol in each case.
Take `COC(=O)[C@@]1(C)CC[C@]2(C)CC[C@]3(C)C(=CC(=O)[C@@H]4[C@@]5(C)CC[C@H](OS(=O)(=O)c6ccc(C)cc6)C(C)(C)[C@@H]5CC[C@]43C)[C@@H]2C1`: the IC50 (in assay [1]; in the assay with DLD-1; in the assay with A549; in [2]; in assay [3]; with 8505C) was more than 30 µmol each time.
As to `CCOC(=O)[C@@]1(C)CC[C@]2(C)CC[C@]3(C)C(=CC(=O)[C@@H]4[C@@]5(C)CC=CC(C)(C)[C@@H]5CC[C@]43C)[C@@H]2C1`, the IC50 (in [1]; with HCT-116; with DLD-1; with A549; in the assay on A-431; in assay [2]) was more than 30 µmol throughout. Further, the IC50 (with HT-29; in [3]; in the assay with MCF7) was more than 30 µmol throughout.
